# From ChEMBL document CHEMBL1177709, “Molecular switch controlling the binding of anionic bile acid conjugates to human apical sodium-dependent bile acid transporter” (J Med Chem, 2010)
# Target: T1, Ileal sodium/bile acid cotransporter (Homo sapiens, UniProt Q12908)
# T1 sequence (Q12908 whole entry): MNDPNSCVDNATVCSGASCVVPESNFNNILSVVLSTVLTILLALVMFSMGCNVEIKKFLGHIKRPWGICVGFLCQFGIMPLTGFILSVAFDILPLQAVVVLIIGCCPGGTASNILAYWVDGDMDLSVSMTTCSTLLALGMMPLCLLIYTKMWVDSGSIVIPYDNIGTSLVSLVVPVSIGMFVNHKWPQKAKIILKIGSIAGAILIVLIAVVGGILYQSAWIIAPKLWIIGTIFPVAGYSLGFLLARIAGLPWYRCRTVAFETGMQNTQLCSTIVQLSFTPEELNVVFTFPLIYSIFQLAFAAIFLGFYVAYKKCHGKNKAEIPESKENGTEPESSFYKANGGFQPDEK
# Test: Inhibition of human ASBT expressed in MDCK cells assessed as inhibition of [3H]taurocholic acid uptake after 10 mins by liquid scintillation counting
# Assay type: cell-based
# Method in brief: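 Stably transfected hASBT-MDCK cells grown in DMEM with 10% FBS, penicillin/streptomycin and 1 mg/mL geneticin, seeded at 1.5 million/well, induced with 10mM sodium butyrate for 12-17 h before study on day 4. Cells washed with chilled sodium-free buffer, lysed in NaOH, neutralized, counted.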
row,Ki [µM],SMILES
1,1.91,C[C@H](CCC(=O)N[C@@H](CCC(=O)Nc1ccc(Cl)cc1)C(=O)O)[C@H]1CC[C@H]2[C@@H]3[C@H](O)C[C@H]4C[C@H](O)CC[C@]4(C)[C@H]3CC[C@]12C
2,2.02,C[C@H](CCC(=O)N[C@@H](CCC(=O)Nc1ccc(C(F)(F)F)cc1)C(=O)O)[C@H]1CC[C@H]2[C@@H]3[C@H](O)C[C@H]4C[C@H](O)CC[C@]4(C)[C@H]3CC[C@]12C
3,2.31,C[C@H](CCC(=O)N[C@@H](CCC(=O)Nc1ccccc1F)C(=O)O)[C@H]1CC[C@H]2[C@@H]3[C@H](O)C[C@H]4C[C@H](O)CC[C@]4(C)[C@H]3CC[C@]12C
4,1.25,C[C@H](CCC(=O)N[C@@H](CCC(=O)Nc1cccc(F)c1)C(=O)O)[C@H]1CC[C@H]2[C@@H]3[C@H](O)C[C@H]4C[C@H](O)CC[C@]4(C)[C@H]3CC[C@]12C
5,3.02,C[C@H](CCC(=O)N[C@@H](CCC(=O)Nc1ccc(F)cc1)C(=O)O)[C@H]1CC[C@H]2[C@@H]3[C@H](O)C[C@H]4C[C@H](O)CC[C@]4(C)[C@H]3CC[C@]12C
6,2.63,Cc1ccccc1NC(=O)CC[C@H](NC(=O)CC[C@@H](C)[C@H]1CC[C@H]2[C@@H]3[C@H](O)C[C@H]4C[C@H](O)CC[C@]4(C)[C@H]3CC[C@]12C)C(=O)O
7,0.889,Cc1cccc(NC(=O)CC[C@H](NC(=O)CC[C@@H](C)[C@H]2CC[C@H]3[C@@H]4[C@H](O)C[C@H]5C[C@H](O)CC[C@]5(C)[C@H]4CC[C@]23C)C(=O)O)c1
8,3.2,Cc1ccc(NC(=O)CC[C@H](NC(=O)CC[C@@H](C)[C@H]2CC[C@H]3[C@@H]4[C@H](O)C[C@H]5C[C@H](O)CC[C@]5(C)[C@H]4CC[C@]23C)C(=O)O)cc1
9,3.89,COc1ccccc1NC(=O)CC[C@H](NC(=O)CC[C@@H](C)[C@H]1CC[C@H]2[C@@H]3[C@H](O)C[C@H]4C[C@H](O)CC[C@]4(C)[C@H]3CC[C@]12C)C(=O)O
10,4.22,COc1cccc(NC(=O)CC[C@H](NC(=O)CC[C@@H](C)[C@H]2CC[C@H]3[C@@H]4[C@H](O)C[C@H]5C[C@H](O)CC[C@]5(C)[C@H]4CC[C@]23C)C(=O)O)c1
11,6.09,COc1ccc(NC(=O)CC[C@H](NC(=O)CC[C@@H](C)[C@H]2CC[C@H]3[C@@H]4[C@H](O)C[C@H]5C[C@H](O)CC[C@]5(C)[C@H]4CC[C@]23C)C(=O)O)cc1
12,3.93,C[C@H](CCC(=O)N[C@@H](CCC(=O)Nc1ccccc1C(C)(C)C)C(=O)O)[C@H]1CC[C@H]2[C@@H]3[C@H](O)C[C@H]4C[C@H](O)CC[C@]4(C)[C@H]3CC[C@]12C
13,0.587,C[C@H](CCC(=O)N[C@@H](CCC(=O)Nc1cccc(C(C)(C)C)c1)C(=O)O)[C@H]1CC[C@H]2[C@@H]3[C@H](O)C[C@H]4C[C@H](O)CC[C@]4(C)[C@H]3CC[C@]12C
14,0.275,C[C@H](CCC(=O)N[C@@H](CCC(=O)Nc1ccc(C(C)(C)C)cc1)C(=O)O)[C@H]1CC[C@H]2[C@@H]3[C@H](O)C[C@H]4C[C@H](O)CC[C@]4(C)[C@H]3CC[C@]12C
15,7.65,COC(=O)c1cccc(NC(=O)CC[C@H](NC(=O)CC[C@@H](C)[C@H]2CC[C@H]3[C@@H]4[C@H](O)C[C@H]5C[C@H](O)CC[C@]5(C)[C@H]4CC[C@]23C)C(=O)O)c1
16,4.03,COC(=O)c1ccc(NC(=O)CC[C@H](NC(=O)CC[C@@H](C)[C@H]2CC[C@H]3[C@@H]4[C@H](O)C[C@H]5C[C@H](O)CC[C@]5(C)[C@H]4CC[C@]23C)C(=O)O)cc1
17,2.64,C[C@H](CCC(=O)N[C@@H](CCC(=O)Nc1ccccc1N)C(=O)O)[C@H]1CC[C@H]2[C@@H]3[C@H](O)C[C@H]4C[C@H](O)CC[C@]4(C)[C@H]3CC[C@]12C
18,16.3,C[C@H](CCC(=O)N[C@@H](CCC(=O)Nc1cccc(N)c1)C(=O)O)[C@H]1CC[C@H]2[C@@H]3[C@H](O)C[C@H]4C[C@H](O)CC[C@]4(C)[C@H]3CC[C@]12C
19,15.9,C[C@H](CCC(=O)N[C@@H](CCC(=O)Nc1ccc(N)cc1)C(=O)O)[C@H]1CC[C@H]2[C@@H]3[C@H](O)C[C@H]4C[C@H](O)CC[C@]4(C)[C@H]3CC[C@]12C
20,3.16,C[C@H](CCC(=O)N[C@@H](CCC(=O)Nc1ccc(F)cc1F)C(=O)O)[C@H]1CC[C@H]2[C@@H]3[C@H](O)C[C@H]4C[C@H](O)CC[C@]4(C)[C@H]3CC[C@]12C
21,8.07,Cc1cccc(C)c1NC(=O)CC[C@H](NC(=O)CC[C@@H](C)[C@H]1CC[C@H]2[C@@H]3[C@H](O)C[C@H]4C[C@H](O)CC[C@]4(C)[C@H]3CC[C@]12C)C(=O)O
22,4.3,Cc1cccc(NC(=O)CC[C@H](NC(=O)CC[C@@H](C)[C@H]2CC[C@H]3[C@@H]4[C@H](O)C[C@H]5C[C@H](O)CC[C@]5(C)[C@H]4CC[C@]23C)C(=O)O)c1C
23,5.19,COc1cc(NC(=O)CC[C@H](NC(=O)CC[C@@H](C)[C@H]2CC[C@H]3[C@@H]4[C@H](O)C[C@H]5C[C@H](O)CC[C@]5(C)[C@H]4CC[C@]23C)C(=O)O)cc(OC)c1
24,108,C[C@H](CCC(=O)N[C@@H](CCC(=O)Nc1ccc(C(=O)O)cc1)C(=O)O)[C@H]1CC[C@H]2[C@@H]3[C@H](O)C[C@H]4C[C@H](O)CC[C@]4(C)[C@H]3CC[C@]12C
25,126,C[C@H](CCC(=O)N[C@@H](CCC(=O)NCc1cccc(C(=O)O)c1)C(=O)O)[C@H]1CC[C@H]2[C@@H]3[C@H](O)C[C@H]4C[C@H](O)CC[C@]4(C)[C@H]3CC[C@]12C
26,5.26,CC(CCC(=O)NC(CCC(=O)Nc1ccc(NC(=O)OC(C)(C)C)cc1)C(=O)O)C1CCC2C3C(O)CC4CC(O)CCC4(C)C3CCC12C (centres undefined)
27,5.16,CCOC(=O)c1ccc(NC(=O)CCC(NC(=O)CCC(C)C2CCC3C4C(O)CC5CC(O)CCC5(C)C4CCC23C)C(=O)O)cc1 (centres undefined)
28,6.53,CC(CCC(=O)NC(CCC(=O)Nc1cccc(NC(=O)OC(C)(C)C)c1)C(=O)O)C1CCC2C3C(O)CC4CC(O)CCC4(C)C3CCC12C (centres undefined)

row,SMILES,Ki [µM]
1,COC(=O)c1ccccc1NC(=O)CC[C@H](NC(=O)CC[C@@H](C)[C@H]1CC[C@H]2[C@@H]3[C@H](O)C[C@H]4C[C@H](O)CC[C@]4(C)[C@H]3CC[C@]12C)C(=O)O,2.3
2,C[C@H](CCC(=O)N[C@@H](CCC(=O)Nc1ccccc1C(=O)O)C(=O)O)[C@H]1CC[C@H]2[C@@H]3[C@H](O)C[C@H]4C[C@H](O)CC[C@]4(C)[C@H]3CC[C@]12C,40.4
3,C[C@H](CCC(=O)N[C@@H](CCC(=O)Nc1cccc(C(=O)O)c1)C(=O)O)[C@H]1CC[C@H]2[C@@H]3[C@H](O)C[C@H]4C[C@H](O)CC[C@]4(C)[C@H]3CC[C@]12C,35.9
4,C[C@H](CCC(=O)N[C@@H](CCC(=O)NCc1ccc(C(=O)O)cc1)C(=O)O)[C@H]1CC[C@H]2[C@@H]3[C@H](O)C[C@H]4C[C@H](O)CC[C@]4(C)[C@H]3CC[C@]12C,41
5,C[C@H](CCC(=O)N[C@@H](CCC(=O)Nc1cccc(C(=O)O)c1)C(=O)OOCc1ccccc1)[C@H]1CC[C@H]2[C@@H]3[C@H](O)C[C@H]4C[C@H](O)CC[C@]4(C)[C@H]3CC[C@]12C,2.24
6,CCOC(=O)c1ccccc1NC(=O)CCC(NC(=O)CCC(C)C1CCC2C3C(O)CC4CC(O)CCC4(C)C3CCC12C)C(=O)O (centres undefined),1.15
